Results as given in the array DNA melting data of Ke et al. (doi:10.1101/2024.01.08.574731).

How the values were obtained:
[1] = folding enthalpy; higher = less favourable; fluorescence melt of hairpins on a sequencing array, two-state fit; settings: sodium 0.088 M
Method in brief: (§1)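 To match UV melts, fitted temperatures were raised by 9.35 °C. These fits were bootstrapped two-state models that gave melting temperature and folding enthalpy, combined by inverse variance over four replicates. The input was normalised Cy3 fluorescence of library hairpins with annealed Cy3 and quencher oligos on a sequenced MiSeq flow cell, imaged in 50 mM Na-HEPES pH 8.0, 25 mM NaCl in 2.5 °C steps up to 60 °C.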

[2] = melting temperature; fluorescence melt of hairpins on a sequencing array, two-state fit, raised by 9.35 °C to match UV melts; settings: sodium 0.088 M
Method in brief: as §1

Sequence	folding enthalpy [1]	Tm [2]
GACAGACGAAAGTCGGTC (((.(((....))).)))	-36.2 kcal/mol	59.6 °C
GCGGTTCCCCGC ((((....))))	-21 kcal/mol	60.8 °C
GATCAGTCTACTGATC ((((((....))))))	-49.8 kcal/mol	54.2 °C
GTGTCTGCGAAAGCACAC (((..(((....))))))	-14.6 kcal/mol	43.8 °C
GTGCGGCGAAAGCCCCAC (((.(((....))).)))	-23 kcal/mol	47.6 °C
GATCAGTCCCTGATC ((((((...))))))	-46.5 kcal/mol	50.3 °C
GATCTCGAAGGAGATC ((((((....))))))	-32.9 kcal/mol	55.1 °C
GACTGCGAAAGCAGCGTC ((((((....)))..)))	-10.3 kcal/mol	50.7 °C
GGAACGAAAGTTCC (((((....)))))	-33.3 kcal/mol	64.3 °C
GGCTACGAAAGTAAGGCC ((((((....)))..)))	-23.3 kcal/mol	48.2 °C
GACGAGCCGAAAGGCGTC (((..(((....))))))	-8.53 kcal/mol	42.3 °C
GCGGTAGGAAACTACTGC ((.((((....)))).))	-34.8 kcal/mol	52.2 °C
GATAATGGAAACGTTATC (((((.(....).)))))	-29.4 kcal/mol	34.6 °C
GGCGGGGCGAAAGCCGCC (((..(((....))))))	-19.9 kcal/mol	68.6 °C
GTAAGGTCGAAAGACTAC (((..(((....))))))	-13.1 kcal/mol	29.1 °C
GCGTGGGGAAACCCGTGC ((..(((....)))..))	-26.1 kcal/mol	46.2 °C
GATCCCACCGGGGATC ((((((....))))))	-32.3 kcal/mol	63.7 °C
GCGAAAGCGAAAGCTCGC (((..(((....))))))	-24.2 kcal/mol	56.3 °C
GATCACCACAGTGATC ((((((....))))))	-40.4 kcal/mol	57.4 °C
GCGACGGATCGC ((((....))))	-14.9 kcal/mol	46.8 °C
GTCGCCGAAAGGCGGAC ((((((....))).)))	-11.2 kcal/mol	58 °C
GCGTGGCGAAAGCCGAGC ((..(((....)))..))	-25.8 kcal/mol	66.4 °C
GAGTGCGGAAACGCACCC (.(((((....))))).)	-8.77 kcal/mol	45.8 °C
GCGGCGTTCCGC ((((....))))	-14.8 kcal/mol	54.1 °C

Sequence	folding enthalpy [1]	Tm [2]
GTCCAAGGAAACTTGAAC ((.((((....)))).))	-16.9 kcal/mol	29.2 °C
GATCCCTATGGGATC ((((((...))))))	-36.1 kcal/mol	64.8 °C
GGCGACGAAAGTCAGGCC ((((((....)))..)))	-31.3 kcal/mol	55.5 °C
GCGTAGCGAAAGCTGAGC ((..(((....)))..))	-16 kcal/mol	54.4 °C
GTTCGCGAAAGCGAAAC ((((((....))).)))	-12.6 kcal/mol	55.3 °C
GATTCCCGAAAGGGATC (((.(((....))))))	-13.1 kcal/mol	47.3 °C
GATCAGGCTACTGATC ((((((....))))))	-43.8 kcal/mol	57.4 °C
GAATGGGGAAACCCATCC (.(((((....))))).)	-12.7 kcal/mol	36.5 °C
GTGCGGCCGAAAGGCCAC (((..(((....))))))	-10.1 kcal/mol	64.1 °C
GCGGCGCGAAAGCTACGC (((..((....))..)))	-28.9 kcal/mol	61.8 °C
GCAAGGCGAAAGCGTCGC ((.(.((....)).).))	-15.4 kcal/mol	40.7 °C
GGATCTGGAAACAGGTTC (.(.(((....))).).)	-14.1 kcal/mol	30.5 °C
GATCCTTATAAGGATC ((((((....))))))	-36 kcal/mol	53.9 °C
GTTGGAACGAAAGTTAAC (((..(((....))))))	-14.5 kcal/mol	29.6 °C
GATGTACGAAAGTATATC (((.(((....))).)))	-30.7 kcal/mol	45.9 °C
GGGGTCGAAAGACCACCC ((((((....)))..)))	-12.7 kcal/mol	54.7 °C
GATCCACGGGTGGATC ((((((....))))))	-39.6 kcal/mol	58.8 °C
GGCCCCGAAAGGGTCGCC ((((((....)))..)))	-16.1 kcal/mol	55.5 °C
GCCGCGCGAAAGCCTGGC (((..((....))..)))	-17.5 kcal/mol	53.8 °C
GGCTACGAAAGTACGCC ((((((....))).)))	-33.4 kcal/mol	53.5 °C
GATCGTGGCAACGATC ((((((....))))))	-32.8 kcal/mol	67.6 °C
GGACCCGAAAGGGCCTCC ((((((....)))..)))	-14.7 kcal/mol	57.5 °C
GCAAACGGAAACGTTCAC (..((((....))))..)	-8.17 kcal/mol	24.7 °C
GTCTTCGGAAACGAAGAC (((((((....)))))))	-30.5 kcal/mol	64.8 °C

Sequence	folding enthalpy [1]	Tm [2]
GATTGGGGAAACTCGATC (((.(.(....).).)))	-15.4 kcal/mol	30 °C
GATCTACAAATAGATC ((((((....))))))	-25.4 kcal/mol	36.6 °C
CTTGCGAAAGCAAG (((((....)))))	-16.9 kcal/mol	58.8 °C
GTACGGGGAAACCCGTAC (((((((....)))))))	-41.9 kcal/mol	67.3 °C
CGCCGCGGAAACGCTGCG (((.(((....))).)))	-37.6 kcal/mol	57.6 °C
GAGCCGGGAAACCAGCTC ((((.((....)).))))	-37.8 kcal/mol	48 °C
GCCCGGCGAAAGCCAAGC ((..(((....)))..))	-10.7 kcal/mol	35.7 °C
GATTCGCGAAAGCGTATC (((.(((....))).)))	-20.6 kcal/mol	48.8 °C
GCTCAGCGAAAGCGTAGC (((..((....))..)))	-18.1 kcal/mol	49.7 °C
GCAGTGTCGAAAGACTGC (((..(((....))))))	-23 kcal/mol	48.3 °C
GCGTATGCACGC ((((....))))	-13.3 kcal/mol	54.3 °C
GTGACCGAAAGGTTTCAC ((((((....)))..)))	-13.1 kcal/mol	34.8 °C
GATATGACGAAAGTCATC (((..(((....))))))	-10.7 kcal/mol	33.3 °C
GGAATGGGAAACCACTCC (((.(((....))).)))	-33.6 kcal/mol	33.7 °C
GGGACCGGAAACGGTTCC ((.((((....)))).))	-42.5 kcal/mol	62.6 °C
GGAACCGAAAGGTCTTCC ((((((....)))..)))	-20.3 kcal/mol	38.7 °C
GTACTTGAAAAAGTAC ((((((....))))))	-32.7 kcal/mol	48.6 °C
GGGCCTGGAAACAGGTCC ((.((((....)))).))	-36.4 kcal/mol	65 °C
GGATGCGAAAGCACATCC ((((((....)))..)))	-19.2 kcal/mol	42.2 °C
GAGTTTGGAAACAAGCTC (((.(((....))).)))	-34.8 kcal/mol	44.5 °C
GCCCGTACGAAAGTAGGC (((..(((....))))))	-17.9 kcal/mol	46.3 °C
CGGTACCGGAAACGGCCG (((..(((....))))))	-20.8 kcal/mol	40.9 °C
GATCACGTTGGTGATC ((((((....))))))	-37 kcal/mol	58.2 °C
GCACGGCGAAAGCGCTGC (((..((....))..)))	-17.5 kcal/mol	52 °C

Sequence	folding enthalpy [1]	Tm [2]
GCGATTCGAAAGAAGCGC (((.(((....))).)))	-39.7 kcal/mol	68.7 °C
GATCAATCTATTGATC ((((((....))))))	-43.2 kcal/mol	49.8 °C
GAAATCCGAAAGGAGTTC (((.(((....))).)))	-31.9 kcal/mol	49.4 °C
TGAATGAAAATTCA (((((....)))))	-9.75 kcal/mol	30.4 °C
GAATGCGAAAGCAATTC ((((((....))).)))	-18.7 kcal/mol	48.4 °C
GCCACACGAAAGTGAGGC (((.(((....))).)))	-35.8 kcal/mol	66.2 °C
GAGTTGGAAACAACTC ((((((....))))))	-34.6 kcal/mol	57.3 °C
GCAGCGCGAAAGCGGAGC ((..(((....)))..))	-17.7 kcal/mol	56 °C
GCGGCCGAAAGGCGTCGC ((((((....)))..)))	-17.4 kcal/mol	59.3 °C
GCCGACGGAAACGCCGGC ((((.((....)).))))	-38.7 kcal/mol	63 °C
GGTAACGAAAGTTTGACC ((((((....)))..)))	-19.4 kcal/mol	28.9 °C
CTCCAGAAATGGAG (((((....)))))	-18.9 kcal/mol	44.9 °C
GATCGTCGATACGATC ((((((....))))))	-38.5 kcal/mol	54.7 °C
GATCGAGGAGTCGATC ((((((....))))))	-40.2 kcal/mol	53.7 °C
GTCTCCGAAAGGATGAC ((((((....))).)))	-25.6 kcal/mol	48.5 °C
GCGGAGAACCGC ((((....))))	-22.7 kcal/mol	51.1 °C
GCGTCAGACGC ((((...))))	-22.7 kcal/mol	52.3 °C
GAAAAACCGAAAGGTTTC (((..(((....))))))	-12.4 kcal/mol	34.8 °C
GGAACAGGAAACTGTTTC (.(((((....))))).)	-31.7 kcal/mol	44.4 °C
GTGACCGGAAACGGTTGC (..((((....))))..)	-17.9 kcal/mol	47.6 °C
GATCGGGGTCCGATC ((((((...))))))	-32.1 kcal/mol	58.6 °C
